Experiments:
[1] = target: T1, Thromboxane-A synthase (Homo sapiens, UniProt P24557); assay: In vitro inhibition of thromboxane synthase using [14C]arachidonic acid
T1 sequence (P24557 whole entry): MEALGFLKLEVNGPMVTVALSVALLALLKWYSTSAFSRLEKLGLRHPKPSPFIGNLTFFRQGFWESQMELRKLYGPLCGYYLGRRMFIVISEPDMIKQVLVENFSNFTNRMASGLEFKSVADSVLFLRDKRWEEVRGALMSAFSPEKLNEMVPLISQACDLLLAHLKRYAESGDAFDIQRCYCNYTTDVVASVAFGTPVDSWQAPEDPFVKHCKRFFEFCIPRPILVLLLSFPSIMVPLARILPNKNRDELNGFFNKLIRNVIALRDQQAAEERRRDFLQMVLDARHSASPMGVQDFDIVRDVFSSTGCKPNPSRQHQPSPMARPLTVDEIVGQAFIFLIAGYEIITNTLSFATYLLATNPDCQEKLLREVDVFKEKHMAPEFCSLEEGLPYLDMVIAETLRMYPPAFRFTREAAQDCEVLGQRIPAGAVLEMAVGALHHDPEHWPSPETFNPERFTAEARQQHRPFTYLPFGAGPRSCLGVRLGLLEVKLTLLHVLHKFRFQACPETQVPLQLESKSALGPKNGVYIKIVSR
How it was run: (§1)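 Human platelet microsomal preparation incubated with [14C]arachidonic acid; thromboxane synthase activity read as TxB2 formation; IC50 determined.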

[2] = species: Homo sapiens; assay: In vitro inhibition of U 46619 induced aggregation of washed human platelets; assay type: functional
[3] = species: Canis familiaris; assay: In vitro inhibition of U 46619 induced contraction of dog saphenous vein; assay type: functional; conditions: Canis lupus familiaris, read-out: pA2 (converted)
How it was run: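 Dog saphenous vein rings 2-3 mm in modified Krebs buffer with 1.0 μM indomethacin, 95% O2/5% CO2, 37 °C, 2.0 g preload, isometric tension.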

[4] = species: Homo sapiens; assay: In vitro inhibition of U 46619 induced aggregation of human PRP; assay type: functional, organism-based
[5] = target: T1, Thromboxane-A synthase; assay: In vitro inhibition of Thromboxane synthase using [14C]arachidonic acid […]; how it was run: as §1

Row | SMILES | IC50 [1] | IC50 [2] | IC50 [4] | IC50 [5] | Kb [3]
1 | O=C(O)CCCCCC[C@@H]1C2CCC(C2)C1c1cccnc1 (some centres not stated) | 125 nM | 9770 nM |  |  | 
2 | O=C(O)CCCCCC[C@H]1C2CCC(C2)[C@H]1c1cccnc1 (some centres not stated) | 7 nM | 13000 nM |  |  | 
3 | O=C(O)CCCC/C=C\C[C@@H]1C2CCC(C2)C1c1cccnc1 (some centres not stated) |  |  |  | 165 nM | 

Now from value to compound, other results behind:

Row | IC50 [1] | IC50 [2] | IC50 [4] | IC50 [5] | SMILES | Kb [3]
4 | 54 nM | 7250 nM |  |  | O=C(O)CCCCCC[C@@H]1C2CCC(C2)[C@@H]1c1cccnc1 (some centres not stated) | 
5 |  | 1280 nM | 2830 nM | 3 nM | O=C(O)CCCCO/N=C(/c1cccnc1)c1cccc(C(F)(F)F)c1 [RIDOGREL] | 447 nM
6 | 790 nM | 1500 nM |  |  | O=C(O)CCC/C=C\C[C@@H]1C2CCC(C2)[C@@]1(CCCCCc1ccccc1)c1cccnc1 (some centres not stated) | 
7 | 340 nM | 30 nM | 10800 nM |  | O=C(O)CC/C=C\C[C@@]1(c2cccnc2)C2CCC(C2)[C@H]1CNS(=O)(=O)c1ccc(Cl)cc1 (some centres not stated) | 3.24 nM

— ChEMBL document CHEMBL1125883, “Thromboxane receptor antagonism combined with thromboxane synthase inhibition. 1. (+/-)-(3-pyridinylbicycloheptyl)alkanoic acids” (J Med Chem, 1991)
